# Screening data from PubChem.
# Only some compounds are listed: those with a hit (about 1.9% of all), similar ones and a draw of the others.
# Rce1 inhib: blocks yeast Ras-converting enzyme; Q03530; yeast membranes, quenched prenylated peptide cleavage fluorescence; calls only; 290,000 compounds, 0.27% hits;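 active = fall in fluorescence gain of 50% or more versus controls, with final raw signal at or below 3038400; inconclusive = same 50% fall but final raw signal above 3038400; inactive = fall in fluorescence gain under 50%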
# Target sequence (Q03530 whole entry, looked up): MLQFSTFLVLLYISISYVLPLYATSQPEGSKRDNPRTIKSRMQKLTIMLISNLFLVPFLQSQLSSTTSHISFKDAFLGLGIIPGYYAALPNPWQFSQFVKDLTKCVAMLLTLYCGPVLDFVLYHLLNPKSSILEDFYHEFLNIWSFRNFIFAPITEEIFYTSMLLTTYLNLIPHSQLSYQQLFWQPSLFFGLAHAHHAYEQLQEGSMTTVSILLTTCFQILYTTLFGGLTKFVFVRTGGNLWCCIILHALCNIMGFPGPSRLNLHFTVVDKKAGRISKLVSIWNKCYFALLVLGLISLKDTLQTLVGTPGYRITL
# V-ATPase pHluor: regulators of yeast V-ATPase proton transport; response, % at 10 µM; S. cerevisiae, pHLuorin cytosolic pH fluorescence; 350,000 compounds, 0.37% hits; AID 504577; in the data active = response mostly above about 7.3%, no sharp cut-off; inactive = mostly below about 5.4%; also: actives read high
# proKLK7 act: activators of human kallikrein-7 zymogen | purified proKLK7, EDANS-DABCYL substrate fluorescence; 100% is mature enzyme control, 0% vehicle | 370,000 compounds, 0.9% hits | activation, % at 7 µM | P49862;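 active = activation above the mean of all tested compounds plus 3 SD, computed per campaign excluding outliers beyond control limits, cut at about 13% in these data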
# Target sequence (P49862 whole entry, looked up): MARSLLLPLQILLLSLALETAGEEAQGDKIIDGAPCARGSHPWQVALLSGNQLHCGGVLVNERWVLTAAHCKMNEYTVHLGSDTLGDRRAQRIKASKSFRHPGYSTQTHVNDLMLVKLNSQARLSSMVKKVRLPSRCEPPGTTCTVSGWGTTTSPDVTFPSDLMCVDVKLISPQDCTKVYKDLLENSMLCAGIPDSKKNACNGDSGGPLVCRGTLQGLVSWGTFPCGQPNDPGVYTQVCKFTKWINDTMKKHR
# T cell HTS: T cell immune modulators affecting CD8 T cell-vesicle binding. 2C CD8+ T cell-vesicle binding, flow cytometry; active compounds read low. response (vesicle binding), % at 7 µM. 330,000 compounds, 0.068% hits. AID 2052;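 active = response, share of CD8 T cells binding vesicles, and their 90th percentile fluorescence all below set limits, cut at about 80% in these data, passing the limit was not always enough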;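 also: values below 100% mean blocked vesicle binding to the CD8+ T cells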
#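 material = purified 2C TCR transgenic mouse naive CD8+ T cells | controls = Unloaded micro-vesicles (low), QL9 vesicles with 0.7% DMSO (high) | detection = cytometric PE anti-B7-1 and Alexa647 anti-CD8 signals after 1% paraformaldehyde fixation | incubation = binding step 1.5 h, 37 °C, antibody labelling 20 min, ice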
# CR mimetic SO: caloric restriction mimetics inhibiting age-related superoxide in yeast; S. cerevisiae aged cells, superoxide DHE fluorescence; active compounds read low; superoxide response (% of plate mean), % at 10 µM; 330,000 compounds, 0.18% hits; AID 2690;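 active = superoxide response under a set limit, about three screen SD below normal, cut at about 65% in these data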;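 also: yeast aged for seven days with compound at 30 °C before DHE staining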
# MIN6 prolif: inducers of beta-cell replication in MIN6 cells; MIN6 cells proliferation, ATPlite luminescence, 48 h; cells starved in 0.2% serum; 100% = growth in 10% serum; proliferation, % at 10 µM; 330,000 compounds, 0.29% hits; AID 2380;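 active = compounds whose signal lies at least 3.5 SD above the mean of all wells on their plate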
# proKLK7 act conf: confirmation of human kallikrein-7 zymogen activators. 3,200 compounds, 68% hits. purified proKLK7, EDANS-DABCYL substrate fluorescence; scaled: vehicle 0, mature enzyme 100. shares compounds with proKLK7 act. activation, % at 7 µM;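 active = activation, as change over the incubation, above the mean of all tested compounds plus 3 SD, cut at about 13% in these data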
# EDANS-DABCYL int: fluorescence interference counter-screen for KLK7 activators; shares compounds with proKLK7 act; activation, % at 7 µM; AID 686952; EDANS-DABCYL substrate fluorescence interference, no enzyme, 4 h; solvent 0%, active enzyme control 100%; 3,200 compounds, 80% hits;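 active = activation above the all-compound mean plus 3 SD, ignoring values outside control-based bounds, cut at about 4.8% in these data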;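 also: value is the 4 h activation minus the activation read at time zero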
# K7 EDANS ctr: EDANS fluorescence interference in dose response, no enzyme; shares compounds with proKLK7 act; EDANS-DABCYL peptide fluorescence interference; 250 compounds, 20% hits; EC50, µM;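 active = compounds that raise the fluorescence signal in this interference counterscreen, with EC50 at or below 10 µM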;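 also: intact quenched peptide substrate alone read at 355 nm excitation and 520 nm emission; signal is fluorescence gain from T0 to T4 after four hours at room temperature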
# Numbers stand for hits; i = inactive; ? = inconclusive; nt = no result given.
SMILES,Rce1 inhib,V-ATPase pHluor,proKLK7 act,T cell HTS,CR mimetic SO,MIN6 prolif,proKLK7 act conf,EDANS-DABCYL int,others
CN1Cc2c(N3CCOCC3)nc3sc(C#N)c(N)c3c2CC1(C)C,i,i,16.7,i,i,i,67.8,70.0,
CCCCCCCCN1CCS(=O)(=O)N(Cc2ccc(F)cc2)C(C(=O)OC)C1 (stereo unspecified),nt,nt,i,nt,nt,nt,nt,nt,
C[C@@H]1C(c2ccccc2)=NN(c2ccc(Br)cc2)[C@H]1C(=O)N1CCOC1=O,nt,i,57.3,nt,i,nt,i,i,
Cc1ccc(NC(=O)Cn2nnc(-c3ccccc3F)n2)cc1C,nt,nt,i,nt,nt,nt,nt,nt,
COc1cc(OC)c2ccc(=O)oc2c1,nt,i,89.9,i,i,i,49.2,61.1,
Cc1cc(=O)oc2c3c(cc(OCC(=O)NC4CC4)c12)OC(C)(C)CC3,i,i,15,i,i,i,22,27,
CC1C(C#N)=C(SCC(N)=O)NC2=C1C(=O)CC(C)(C)C2 (stereo unspecified),i,i,i,i,i,i,nt,nt,
Cc1ccc(NC(=O)CN(C)C(=O)C(c2ccccc2)c2ccccc2)cc1,nt,i,i,i,i,i,nt,nt,
COc1ccccc1-n1c(N)c(C(=O)NCC2CCCO2)c2nc3ccccc3nc21 (stereo unspecified),i,i,14.4,i,i,i,i,i,
CCCc1cc(NCC2CCCO2)n2c(nc3ccccc32)c1C#N (stereo unspecified),i,i,17.4,i,i,i,i,i,
Cc1cc2oc(=O)cc(CN(C)Cc3ccccc3F)c2cc1Cl,nt,i,i,i,i,i,nt,nt,
Cc1coc2c(C)c3oc(=O)c4c(c3cc12)CCCC4,i,i,i,i,i,i,nt,nt,
COc1ccc(/C=C(/NC(=O)c2ccccc2)C(=O)N/N=C/c2sccc2C)cc1,i,i,24,i,i,i,152,122,
N#Cc1ccccc1COC(=O)c1cc(S(=O)(=O)N2CCOCC2)ccc1F,nt,i,i,nt,nt,nt,nt,nt,
Cc1cc(=O)oc2cc(OCC(=O)N3CCOCC3)c(Cl)cc12,nt,i,18,i,i,i,33,24,K7 EDANS ctr=i
CCOc1ccc(-c2cc(C(=O)N3CCCC3)c3ccccc3n2)cc1,i,i,nt,i,i,i,nt,nt,
COc1ccc(CCNC(=O)c2ccc3nc4cc(Cl)ccc4c(=O)n3c2)cc1OC,i,i,i,i,i,i,nt,nt,
COc1ccc(-c2cc(CNS(=O)(=O)c3cc(OC)ccc3OC)on2)cc1,i,i,i,i,i,i,nt,nt,
CN[C@H]1C[C@H]2c3[nH]c4ccccc4c3CCN2C(=O)[C@H]1[C@H](C)O,nt,i,28,nt,nt,nt,14,13,
CCn1c(SC(C)C(=O)Nc2ccc(N3CCOCC3)cc2)nnc1C1CC1 (stereo unspecified),nt,i,i,i,i,i,nt,nt,
COCCCNC(=O)c1nnn2c1nc(N)c1cc(Cl)ccc12,nt,nt,14.7,nt,nt,nt,40.2,39.8,
CN(Cc1ccc(C(F)(F)F)cc1)C(=O)[C@H]1O[C@@H](n2ccc(=O)[nH]c2=O)[C@H](O)[C@@H]1O,nt,nt,i,nt,nt,nt,nt,nt,
CCCCOCC1CN(CCCC)S(=O)(=O)c2c(cccc2N2CCCC2)O1 (stereo unspecified),nt,nt,i,nt,nt,nt,nt,nt,
COC(=O)C1=C(C)N(C)C(=NCC2CC2)NC1CCc1ccccc1 (stereo unspecified),nt,nt,i,nt,nt,nt,nt,nt,
COc1ccc(NC(=O)c2ccc(Cl)cc2)c[n+]1[O-],i,i,i,i,i,nt,nt,nt,
SMILES,Rce1 inhib,V-ATPase pHluor,proKLK7 act,T cell HTS,CR mimetic SO,MIN6 prolif,proKLK7 act conf,EDANS-DABCYL int,others
COc1ccc(/C=C/C(=O)Nc2ccncc2)cc1OC,i,i,17,i,i,i,13,13,
O=c1[nH]cncc1OCc1ccccc1,nt,i,i,nt,nt,nt,nt,nt,
CN(C)N1C(=O)C2C3C=CC(O3)C2C1=O (stereo unspecified),nt,i,i,nt,nt,nt,nt,nt,
COc1ccc(C2CC(c3ccccc3)=NN2c2ccc(S(N)(=O)=O)cc2)cc1OC (stereo unspecified),i,i,i,i,i,i,nt,nt,
O=C1CC(c2ccc(O)c(O)c2)Oc2c1ccc(O)c2O (stereo unspecified),nt,i,16.3,i,i,i,i,7.7,
CC(C)(C)N1Cc2nnn(Cc3ccccc3)c2-c2cc(N3CCCCC3)ccc2S1(=O)=O,nt,nt,i,nt,nt,nt,nt,nt,
COc1ccc(/C=N/NC(=O)c2nc(Cl)c(Cl)c(N)c2Cl)cc1COc1ccccc1F,i,i,42,i,i,i,59,72,
Cc1ccccc1NC(=O)COC(=O)COc1ccc2ccc(=O)oc2c1,nt,i,14,nt,nt,nt,16,i,K7 EDANS ctr=i
O=C(O)c1ccc(N/N=C/C2=Cc3ccccc3OC2)cc1,i,i,14.5,i,i,i,i,11.0,
COc1cc(/C=C/C(=O)Nc2nc3ccc(S(=O)(=O)NC(C)C)cc3s2)cc(OC)c1OC,i,i,15.0,i,i,i,59.0,62.6,
Cc1nc2ccccc2n1CC(=O)OCC(=O)N1CCC(C)CC1,nt,i,i,i,i,i,nt,nt,
COCCNC(=O)c1cc2c(=O)n3cccc(C)c3nc2n(Cc2ccncc2)c1=N,?,i,141,i,i,i,44,54,
COc1ccc(CC(N)c2csc(Nc3ccc(S(C)(=O)=O)cc3)n2)cc1 (stereo unspecified),nt,nt,27,nt,nt,nt,i,i,
Cc1c(CCC(=O)O)c(=O)oc2cc(O)ccc12,?,i,39.5,i,i,i,66.1,78.5,
Cc1ccc(/C=C/c2nc3ccccc3[nH]2)o1,i,i,20.7,i,i,i,31.4,30.1,
O=C(N[C@H]1C/C=C\C[C@@H](CC(=O)N(CCO)Cc2ccccc2)C(=O)N2CCC[C@H]2COC1=O)OCC1c2ccccc2-c2ccccc21,nt,i,i,i,i,i,nt,nt,
C=C(C)[C@@H]1CC2=C(OC)C(CC=C(C)C)(CC=C(C)C)C(=O)C(C(=O)c3ccccc3)=C2O1,nt,nt,i,nt,nt,nt,nt,nt,
COc1ccc(Nc2sc(C(=O)c3ccc(Cl)cc3)c(N)c2C(=O)Nc2ccccc2OC)cc1,i,i,i,i,i,i,nt,nt,
CC(c1ccccc1)n1c(SCC(=O)N2CC(=O)Nc3ccccc32)nc2ccccc2c1=O (stereo unspecified),i,i,i,i,i,i,nt,nt,
Cc1ccc(CCNC(=O)CCS(=O)(=O)c2cc3c(cc2C)NC(=O)CO3)cc1,i,i,i,i,i,i,nt,nt,
CN1CCN(CCCNC(=O)c2ccc3c(c2)N(Cc2ccc(F)cc2)CCS3)CC1,i,i,76,i,i,i,i,i,
CCOC(=O)CNc1c(-c2ccc(O)cc2)nc2ccccn12,i,i,20,i,i,i,27,62,
